Test results from ChEMBL document CHEMBL3286242, “Design, synthesis and biological evaluation of arylcinnamide hybrid derivatives as novel anticancer agents” (Eur J Med Chem, 2014).
Activity calls are given as the source filed them. No cut-off for these calls is given here.

Columns and labels:
[1] = Cytotoxicity against human LoVo/DX cells assessed as growth inhibition after 72 hrs by MTT assay; type: functional, cell-based
HeLa [2] = experiment: Induction of apoptosis in human HeLa cells assessed as caspase-8 activation at 1 to 2.5 uM after 24 to 48 hrs by Western blotting analysis; type: functional, cell-based
How it was run: (§1)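 HeLa cells treated at indicated concentrations and times; washed in cold PBS, lysed 30 min at 0 °C, cleared at 15 000 × g; 20 μg protein resolved on 7.5–15% gradient SDS-PAGE, blotted to PVDF, primary antibodies 2 h room temperature, peroxidase secondary 60 min, ECL detection; β-actin reprobe for loading.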

HeLa [3] = experiment: Cell cycle arrest in human HeLa cells assessed as accumulation at G2/M phase after 24 hrs by propidium iodide staining-based flow cytometry; type: functional
How it was run: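 HeLa cells in exponential growth (2.5 × 10^5) treated 24 h at various concentrations; ethanol-fixed (70%, ice-cold), lysed with RNase A/0.1% Triton X-100, PI-stained; DNA content by flow cytometry, phase percentages from DNA histograms.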

[4] = Cytotoxicity against human SEM cells assessed as growth inhibition after 72 hrs by MTT assay; type: functional, cell-based
HeLa [5] = experiment: Induction of intracellular ROS generation in human HeLa cells at 1 to 5 uM after 1 to 6 hrs by hydroethidine staining-based flow cytometry; type: functional, cell-based
How it was run: (§2)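 HeLa cells treated at various concentrations and times; ROS followed by flow cytometry with H2DCFDA or hydroethidine (HE, mainly superoxide).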

MCF7 = experiment: Cytotoxicity against human MCF7 cells assessed as growth inhibition after 72 hrs by MTT assay; type: functional, cell-based; conditions: MCF7, 72 h
HeLa [6] = experiment: Cytotoxicity against human HeLa cells assessed as growth inhibition after 72 hrs by MTT assay; type: functional, cell-based
HT-29 = experiment: Cytotoxicity against human HT-29 cells assessed as growth inhibition after 72 hrs by MTT assay; type: functional, cell-based; conditions: HT-29, 72 h
HeLa [7] = experiment: Induction of apoptosis in human HeLa cells assessed as PARP cleavage after 24 to 48 hrs by Western blotting analysis; type: functional, cell-based; how it was run: as §1
HeLa [8] = experiment: Induction of apoptosis in human HeLa cells assessed as cell viability at 2.5 uM after 48 hrs by MTT assay in presence of N-acetylcysteine; type: functional, cell-based
How it was run: (§3)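 HeLa cells exposed to 2.5 μM compound for 48 h with scavengers (NAC 100 μM, GSH 1 mM or DTT 1 mM, among others); viability by MTT; means ± SEM of four independent experiments, Student's t-test.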

HeLa [9] = experiment: Induction of intracellular ROS generation in human HeLa cells after 1 to 6 hrs by H2DCFDA staining-based flow cytometry; type: functional, cell-based; how it was run: as §2
HeLa [10] = experiment: Induction of apoptosis in human HeLa cells assessed as cell viability at 2.5 uM after 48 hrs by MTT assay in presence of dithiothreitol; type: functional, cell-based; how it was run: as §3
CCRF-CEM = experiment: Resistance ratio of IC50 for human CEM/VBL100 cells to IC50 for human CEM cells; type: functional
How it was run: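 Ratio of IC50 in resistant line to IC50 in parental line (CEMVbl-100/CEM; LoVoDoxo/LoVo), each IC50 from 72 h MTT dose–response curves, ≥3 independent experiments.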

[11] = Cytotoxicity against human CEM/VBL100 cells assessed as growth inhibition after 72 hrs by MTT assay; type: functional, cell-based; conditions: CEM/VBL100, 72 h
HeLa [12] = experiment: Induction of DNA damage in human HeLa cells assessed as increase in gammaH2A.X protein expression at 1 to 2.5 uM after 24 hrs by Western blotting analysis; type: functional, cell-based

SMILES: C=C(Br)C(=O)Nc1ccc(/C=C/C(=O)Nc2cc(OC)c(OC)c(OC)c2)cc1
- IC50 [1]: 1370 nM
- Activity (HeLa [2]): Active
- Activity (HeLa [3]): Dose-dependent effect
- IC50 [4]: 110 nM
- Activity (HeLa [5]): inactive
- IC50 (MCF7): 3000 nM
- IC50 (HeLa [6]): 490 nM
- IC50 (HT-29): 3.7 µM
- Activity (HeLa [7]): Dose-dependent effect
- Activity (HeLa [8]): inactive
- Activity (HeLa [9]): Dose-dependent effect
- Activity (HeLa [10]): inactive
- Ratio IC50 (CCRF-CEM): 0.6
- IC50 [11]: 15 nM
- Activity (HeLa [12]): Active
